ChEMBL document CHEMBL3272012, “5-(Tetradecyloxy)-2-furancarboxylic acid and related hypolipidemic fatty acid-like alkyloxyarylcarboxylic acids” (J Med Chem, 1977)

Assays:
Rattus norvegicus [1] = experiment: Hypolipidemic activity in Wistar rat assessed as reduction in plasma cholesterol level at 332 umol/kg/day administered through diet for 4 days; type: functional; details: 96 h
Outline: (§1)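 Young male Wistar rats, 170-190 g at start, in groups of six, given compound mixed into Purina Lab Chow ad libitum for 4 or 10 days as stated. Daily dose was calculated from food consumption and body weight. Plasma was taken by cardiac puncture at the end and cholesterol measured by automated procedure. Results are % reduction versus a concurrent untreated control group, with Student's t test.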

Rattus norvegicus [2] = experiment: Hypolipidemic activity in Wistar rat assessed as reduction in plasma triglyceride level at 332 umol/kg/day administered through diet for 4 days; type: functional; details: 96 h
Outline: (§2)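 Young male Wistar rats, 170-190 g initial weight, six per group, fed drug mixed thoroughly into Purina Lab Chow ad libitum for the stated days; daily dose calculated from food consumption and body weight. Bled by cardiac puncture at end; plasma cholesterol and triglycerides by automated procedures, expressed as percent reduction versus simultaneous untreated controls; Student's t test.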

Rattus norvegicus [3] = experiment: Increase in liver weight in Wistar rat at 332 umol/kg/day administered through diet for 4 days; type: ADME, organism-based; details: in vivo, po, 96 h
Rattus norvegicus [4] = experiment: Increase in liver weight in Wistar rat at 944 umol/kg/day administered through diet for 10 days; type: ADME, organism-based; details: in vivo, po, 240 h
Rattus norvegicus [5] = experiment: Increase in liver weight in Wistar rat at 303 umol/kg/day administered through diet for 10 days; type: ADME, organism-based; details: in vivo, po, 240 h
Rattus norvegicus [6] = experiment: Hypolipidemic activity in Wistar rat assessed as reduction in plasma triglyceride level at 89 umol/kg/day administered through diet for 10 days; type: functional; details: 240 h
Rattus norvegicus [7] = experiment: Increase in cholesterol level in Wistar rat liver at 89 umol/kg/day administered through diet for 10 days; type: ADME, organism-based; details: in vivo, po, 240 h
Rattus norvegicus [8] = experiment: Hypolipidemic activity in Wistar rat assessed as reduction in plasma triglyceride level at 303 umol/kg/day administered through diet for 10 days; type: functional; details: 240 h; outline: as §2
Rattus norvegicus [9] = experiment: Hypolipidemic activity in Wistar rat assessed as reduction in plasma triglyceride level at 944 umol/kg/day administered through diet for 10 days; type: functional; details: 240 h
Rattus norvegicus [10] = experiment: Increase in liver weight in Wistar rat at 89 umol/kg/day administered through diet for 10 days; type: ADME, organism-based; details: in vivo, po, 240 h
Rattus norvegicus [11] = experiment: Increase in cholesterol level in Wistar rat liver at 303 umol/kg/day administered through diet for 10 days; type: ADME, organism-based; details: in vivo, po, 240 h
Rattus norvegicus [12] = experiment: Hypolipidemic activity in Wistar rat assessed as reduction in plasma cholesterol level at 89 umol/kg/day administered through diet for 10 days; type: functional; details: 240 h
Outline: (§3)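 Young male Wistar rats (initial weight 170-190 g), groups of six, fed compound mixed into Purina Lab Chow ad libitum for 4 or 10 days; daily dose calculated from food consumption and body weight. Bled by cardiac puncture; plasma cholesterol and triglycerides by automated procedures; percent reduction versus simultaneous untreated controls, Student's t test.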

Rattus norvegicus [13] = experiment: Hypolipidemic activity in Wistar rat assessed as reduction in plasma cholesterol level at 944 umol/kg/day administered through diet for 10 days; type: functional; details: 240 h; outline: as §3
Rattus norvegicus [14] = experiment: Increase in cholesterol level in Wistar rat liver at 944 umol/kg/day administered through diet for 10 days; type: ADME, organism-based; details: in vivo, po, 240 h
Rattus norvegicus [15] = experiment: Hypolipidemic activity in Wistar rat assessed as reduction in plasma cholesterol level at 303 umol/kg/day administered through diet for 10 days; type: functional; details: 240 h; outline: as §1
Rattus norvegicus [16] = experiment: Hypolipidemic activity in Wistar rat assessed as reduction in plasma triglyceride level at 417 umol/kg/day administered through diet for 4 days; type: functional; details: 96 h
Rattus norvegicus [17] = experiment: Increase in liver weight in Wistar rat at 417 umol/kg/day administered through diet for 4 days; type: ADME, organism-based; details: in vivo, po, 96 h
Rattus norvegicus [18] = experiment: Hypolipidemic activity in Wistar rat assessed as reduction in plasma cholesterol level at 417 umol/kg/day administered through diet for 4 days; type: functional; details: 96 h
Outline: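 Young male Wistar rats, 170-190 g initial weight, groups of six, given compound mixed thoroughly into Purina Lab Chow ad libitum for 4 or 10 days as stated. Daily dose calculated from food consumption and body weight. Bled by cardiac puncture at end of treatment; plasma cholesterol measured by automated procedure. Expressed as percent reduction versus simultaneous untreated control group; Student's t test.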

Rattus norvegicus [19] = experiment: Hypolipidemic activity in Wistar rat assessed as reduction in plasma cholesterol level at 179 umol/kg/day administered through diet for 10 days; type: functional; details: 240 h; outline: as §1
Rattus norvegicus [20] = experiment: Increase in cholesterol level in Wistar rat liver at 402 umol/kg/day administered through diet for 10 days; type: ADME, organism-based; details: in vivo, po, 240 h
Rattus norvegicus [21] = experiment: Hypolipidemic activity in Wistar rat assessed as reduction in plasma triglyceride level at 402 umol/kg/day administered through diet for 10 days; type: functional; details: 240 h
Rattus norvegicus [22] = experiment: Hypolipidemic activity in Wistar rat assessed as reduction in plasma triglyceride level at 85 umol/kg/day administered through diet for 10 days; type: functional; details: 240 h
Rattus norvegicus [23] = experiment: Increase in liver weight in Wistar rat at 402 umol/kg/day administered through diet for 10 days; type: ADME, organism-based; details: in vivo, po, 240 h
Rattus norvegicus [24] = experiment: Increase in cholesterol level in Wistar rat liver at 85 umol/kg/day administered through diet for 10 days; type: ADME, organism-based; details: in vivo, po, 240 h
Rattus norvegicus [25] = experiment: Increase in liver weight in Wistar rat at 85 umol/kg/day administered through diet for 10 days; type: ADME, organism-based; details: in vivo, po, 240 h
Rattus norvegicus [26] = experiment: Hypolipidemic activity in Wistar rat assessed as reduction in plasma cholesterol level at 402 umol/kg/day administered through diet for 10 days; type: functional; details: 240 h; outline: as §1
Rattus norvegicus [27] = experiment: Hypolipidemic activity in Wistar rat assessed as reduction in plasma cholesterol level at 85 umol/kg/day administered through diet for 10 days; type: functional; details: 240 h; outline: as §3
Rattus norvegicus [28] = experiment: Hypolipidemic activity in Wistar rat assessed as reduction in plasma triglyceride level at 179 umol/kg/day administered through diet for 10 days; type: functional; details: 240 h; outline: as §3
Rattus norvegicus [29] = experiment: Increase in liver weight in Wistar rat at 179 umol/kg/day administered through diet for 10 days; type: ADME, organism-based; details: in vivo, po, 240 h
Rattus norvegicus [30] = experiment: Increase in cholesterol level in Wistar rat liver at 179 umol/kg/day administered through diet for 10 days; type: ADME, organism-based; details: in vivo, po, 240 h
Outline: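 Male Wistar rats (170-190 g), six per group, given compound by admixture to lab chow ad libitum for 4 or 10 days, dose derived from food intake. Liver cholesterol determined by automated procedure, expressed as mg/g wet tissue, compared with an untreated control group by Student's t test.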

Compound CCCCCCCCCCCCCCOc1cc(C(=O)OC)cc(C(=O)OC)c1 has an inhibition in vivo at 332 µmol/kg (Rattus norvegicus [1]) of 5%, an inhibition in vivo at 332 µmol/kg (Rattus norvegicus [2]) of 39% and an Activity (Rattus norvegicus [3]) of 0%.
For CCCCCCCCCCCCc1ccc(C(=O)CC(=O)OC)cc1, the Activity (Rattus norvegicus [4]) was 20%, the Activity (Rattus norvegicus [5]) was 7% and the inhibition in vivo at 89 µmol/kg (Rattus norvegicus [6]) was 6%. For the same compound, the Activity (Rattus norvegicus [7]) was 38%, the inhibition in vivo at 303 µmol/kg (Rattus norvegicus [8]) was 63% and the inhibition in vivo at 944 µmol/kg (Rattus norvegicus [9]) was 84%. For the same compound, the Activity (Rattus norvegicus [10]) was 8%, the Activity (Rattus norvegicus [11]) was 97% and the inhibition in vivo at 89 µmol/kg (Rattus norvegicus [12]) was 4%. It also gave an inhibition in vivo at 944 µmol/kg (Rattus norvegicus [13]) of 53%, an Activity (Rattus norvegicus [14]) of 151% and an inhibition in vivo at 303 µmol/kg (Rattus norvegicus [15]) of 37%.
With CCCCCCCCCCCCCCOc1ccc(C(=O)OC)c(OC)c1 the inhibition in vivo at 417 µmol/kg (Rattus norvegicus [16]) was 0%, the Activity (Rattus norvegicus [17]) was 0% and the inhibition in vivo at 417 µmol/kg (Rattus norvegicus [18]) was 7%.
CCCCCCCCCCCCCCOc1ccc(C(=O)CC(=O)OC)cc1 was tested, and the inhibition in vivo at 179 µmol/kg (Rattus norvegicus [19]) was 27%, the Activity (Rattus norvegicus [20]) was 9% and the inhibition in vivo at 402 µmol/kg (Rattus norvegicus [21]) was 75%. The inhibition in vivo at 85 µmol/kg (Rattus norvegicus [22]) was 44%, the Activity (Rattus norvegicus [23]) was 7% and the Activity (Rattus norvegicus [24]) was 0%. It also gave an Activity (Rattus norvegicus [25]) of 0%, an inhibition in vivo at 402 µmol/kg (Rattus norvegicus [26]) of 40% and an inhibition in vivo at 85 µmol/kg (Rattus norvegicus [27]) of 9%. For the same compound, the inhibition in vivo at 179 µmol/kg (Rattus norvegicus [28]) was 54%, the Activity (Rattus norvegicus [29]) was 3% and the Activity (Rattus norvegicus [30]) was 4%.
